One may read the EC50 as the midpoint of the concentration-response curve. A word on the Papp: it is a coefficient for how fast a substance crosses the barrier.

The source made the active and inactive calls. The calls are words filed in the database; no cut-off is given here.

The first data set has as its target T1, Toll-like receptor 7 (Homo sapiens, UniProt Q9NYK1).
T1 sequence (Q9NYK1 whole entry): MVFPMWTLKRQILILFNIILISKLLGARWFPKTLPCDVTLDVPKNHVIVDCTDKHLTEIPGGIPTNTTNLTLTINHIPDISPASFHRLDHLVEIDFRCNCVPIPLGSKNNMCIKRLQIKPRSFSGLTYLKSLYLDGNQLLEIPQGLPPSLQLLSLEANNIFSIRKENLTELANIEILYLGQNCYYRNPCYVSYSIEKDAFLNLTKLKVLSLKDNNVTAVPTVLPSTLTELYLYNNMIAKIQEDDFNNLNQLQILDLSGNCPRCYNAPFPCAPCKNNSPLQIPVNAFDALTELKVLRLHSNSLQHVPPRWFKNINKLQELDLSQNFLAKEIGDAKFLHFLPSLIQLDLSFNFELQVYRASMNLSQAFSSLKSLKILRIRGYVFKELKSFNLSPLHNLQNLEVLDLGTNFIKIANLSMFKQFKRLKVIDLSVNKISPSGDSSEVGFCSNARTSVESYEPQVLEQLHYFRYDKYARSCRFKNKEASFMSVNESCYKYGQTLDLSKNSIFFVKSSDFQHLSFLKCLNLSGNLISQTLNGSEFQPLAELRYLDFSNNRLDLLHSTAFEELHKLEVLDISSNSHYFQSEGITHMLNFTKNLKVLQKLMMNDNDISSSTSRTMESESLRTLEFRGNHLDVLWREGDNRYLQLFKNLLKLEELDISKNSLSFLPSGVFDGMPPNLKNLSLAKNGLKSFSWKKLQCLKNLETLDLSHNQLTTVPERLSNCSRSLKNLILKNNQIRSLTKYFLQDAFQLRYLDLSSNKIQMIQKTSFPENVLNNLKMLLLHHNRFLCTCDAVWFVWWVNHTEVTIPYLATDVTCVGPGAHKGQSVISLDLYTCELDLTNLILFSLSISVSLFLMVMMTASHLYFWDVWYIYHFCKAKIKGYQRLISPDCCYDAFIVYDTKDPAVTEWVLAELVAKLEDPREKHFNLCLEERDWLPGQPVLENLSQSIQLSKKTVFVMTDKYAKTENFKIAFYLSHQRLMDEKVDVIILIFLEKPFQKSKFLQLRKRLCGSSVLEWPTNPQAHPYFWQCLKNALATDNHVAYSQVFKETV
Put plainly: Agonist activity at TLR7 in human Ramos-blue cells assessed as increase in NFkappaB activation incubated for 72 hrs by quanti-blue/SEAP reporter gene based assay. Type of data set: cell-based.
Conditions: not given
In general terms: In a reporter assay the amount or activity of a reporter protein is the signal.
Regarding `CCCCc1nc2c(N)nc3ccccc3c2n1Cc1ccc(OC)cc1`, the EC50 came out at 0.232 µM.

As to `CCCCc1nc2c(N)nc3ccccc3c2n1Cc1ccc(N)cc1`, the EC50 amounted to 0.069 µM.

Tested on in a further data set: not listed separately
In words: Apparent permeability of the compound at 200 uM incubated for 5 hrs by PAMPA assay. The format is ADME.
Conditions: not given
In a few lines: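 PAMPA using an artificial lipid/oil/lipid trilayer membrane separating donor and acceptor wells. Compound was quantified by absorbance at 280 nm, or at 320 nm for some compounds. Runs were in triplicate, and the reported values are averages of three experiments.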
For orientation: PAMPA measures passive passage across an artificial lipid membrane.
Regarding `CCCCc1nc2c(N)nc3ccccc3c2n1Cc1ccc(NC(=O)CCN)cc1`, the Papp at 5 h, 200 µM came to 0.131 ×10⁻⁶ cm/s.

As to `CCCCc1nc2c(N)nc3ccccc3c2n1Cc1ccc(NC(=O)OCC)cc1`, the Papp at 5 h, 200 µM is 8.78 ×10⁻⁶ cm/s.

`CCCCc1nc2c(N)nc3ccccc3c2n1Cc1ccc(NC(=O)CN)cc1`: the Papp at 5 h, 200 µM was found to be 0.834 ×10⁻⁶ cm/s.

As for `CCCCc1nc2c(N)nc3ccccc3c2n1Cc1ccc(OC)cc1`, the Papp at 5 h, 200 µM was determined as 4.01 ×10⁻⁶ cm/s.

For the compound `CCCCc1nc2c(N)nc3ccccc3c2n1Cc1ccc(NC(=O)CCCCCN)cc1`, the Papp at 5 h, 200 µM amounted to 0.436 ×10⁻⁶ cm/s.

For the compound `CCCCc1nc2c(N)nc3ccccc3c2n1Cc1ccc(NC(=O)CCCN)cc1`, the Papp at 5 h, 200 µM turned out to be 0.159 ×10⁻⁶ cm/s.

For the compound `CCCCc1nc2c(N)nc3ccccc3c2n1Cc1cccc(N)c1`, the Papp at 5 h, 200 µM stood at 5.26 ×10⁻⁶ cm/s.

As to `CCCCc1nc2c(N)nc3ccccc3c2n1Cc1ccc(N)cc1`, the Papp at 5 h, 200 µM turned out to be 8.51 ×10⁻⁶ cm/s.

For `CCOCc1nc2c(N)nc3ccccc3c2n1CC(C)(C)O` [RESIQUIMOD], the Papp at 5 h, 200 µM stood at 5.3 ×10⁻⁶ cm/s.

With `CCCCc1nc2c(N)nc3ccccc3c2n1Cc1ccc(NC(=O)CCCCNC(=O)OC(C)(C)C)cc1`, the Papp at 5 h, 200 µM worked out at 1.95 ×10⁻⁶ cm/s.

For the compound `CCCCc1nc2c(N)nc3ccccc3c2n1Cc1ccc(NC(=O)CCCNC(=O)OC(C)(C)C)cc1`, the Papp at 5 h, 200 µM was determined as 1.33 ×10⁻⁶ cm/s.

With `CCCCc1nc2c(N)nc3ccccc3c2n1Cc1ccc(NC(=O)OC(C)C)cc1`, the Papp at 5 h, 200 µM amounted to 5.12 ×10⁻⁶ cm/s.

For `CCCCc1nc2c(N)nc3ccccc3c2n1Cc1ccc(O)cc1`, the Papp at 5 h, 200 µM is 3.06 ×10⁻⁶ cm/s.

With `CCCCc1nc2c(N)nc3ccccc3c2n1Cc1ccc(NC(=O)CCCCCNC(=O)OC(C)(C)C)cc1`, the Papp at 5 h, 200 µM came out at 1.91 ×10⁻⁶ cm/s.

For the compound `CCCCc1nc2c(N)nc3ccccc3c2n1Cc1cccc(O)c1`, the Papp at 5 h, 200 µM was 0.98 ×10⁻⁶ cm/s.

Take `CCCCc1nc2c(N)nc3ccccc3c2n1Cc1ccc(NC(C)=O)cc1`: the Papp at 5 h, 200 µM stood at 3.45 ×10⁻⁶ cm/s.

As to `CCCCc1nc2c(N)nc3ccccc3c2n1Cc1cccc(NC(=O)OC(C)(C)C)c1`, the Papp at 5 h, 200 µM was 1.24 ×10⁻⁶ cm/s.

As for `CCCCC(=O)Nc1ccc(Cn2c(CCCC)nc3c(N)nc4ccccc4c32)cc1`, the Papp at 5 h, 200 µM stood at 1.59 ×10⁻⁶ cm/s.

For the compound `CCCCc1nc2c(N)nc3ccccc3c2n1Cc1ccc(NC(=O)CCCCN)cc1`, the Papp at 5 h, 200 µM is 0.838 ×10⁻⁶ cm/s.

As to `CCCCOC(=O)Cc1ccc(Cn2c(CCCC)nc3c(N)nc4ccccc4c32)cc1`, the Papp at 5 h, 200 µM was 14.2 ×10⁻⁶ cm/s.

Consider `CCCCc1nc2c(N)nc3ccccc3c2n1Cc1cccc(OC)c1`, for which the Papp at 5 h, 200 µM was 2.5 ×10⁻⁶ cm/s.

Take `CCCCc1nc2c(N)nc3ccccc3c2n1Cc1ccc(NC(=O)CCNC(=O)OC(C)(C)C)cc1`: the Papp at 5 h, 200 µM amounted to 0.434 ×10⁻⁶ cm/s.

Turning to `CCCCc1nc2c(N)nc3ccccc3c2n1Cc1ccc(NC(=O)CNC(=O)OC(C)(C)C)cc1`, the Papp at 5 h, 200 µM is 4.48 ×10⁻⁶ cm/s.

The target in a further data set is T2, Toll-like receptor 8 (Homo sapiens) (UniProt Q9NR97).
T2 sequence (whole entry): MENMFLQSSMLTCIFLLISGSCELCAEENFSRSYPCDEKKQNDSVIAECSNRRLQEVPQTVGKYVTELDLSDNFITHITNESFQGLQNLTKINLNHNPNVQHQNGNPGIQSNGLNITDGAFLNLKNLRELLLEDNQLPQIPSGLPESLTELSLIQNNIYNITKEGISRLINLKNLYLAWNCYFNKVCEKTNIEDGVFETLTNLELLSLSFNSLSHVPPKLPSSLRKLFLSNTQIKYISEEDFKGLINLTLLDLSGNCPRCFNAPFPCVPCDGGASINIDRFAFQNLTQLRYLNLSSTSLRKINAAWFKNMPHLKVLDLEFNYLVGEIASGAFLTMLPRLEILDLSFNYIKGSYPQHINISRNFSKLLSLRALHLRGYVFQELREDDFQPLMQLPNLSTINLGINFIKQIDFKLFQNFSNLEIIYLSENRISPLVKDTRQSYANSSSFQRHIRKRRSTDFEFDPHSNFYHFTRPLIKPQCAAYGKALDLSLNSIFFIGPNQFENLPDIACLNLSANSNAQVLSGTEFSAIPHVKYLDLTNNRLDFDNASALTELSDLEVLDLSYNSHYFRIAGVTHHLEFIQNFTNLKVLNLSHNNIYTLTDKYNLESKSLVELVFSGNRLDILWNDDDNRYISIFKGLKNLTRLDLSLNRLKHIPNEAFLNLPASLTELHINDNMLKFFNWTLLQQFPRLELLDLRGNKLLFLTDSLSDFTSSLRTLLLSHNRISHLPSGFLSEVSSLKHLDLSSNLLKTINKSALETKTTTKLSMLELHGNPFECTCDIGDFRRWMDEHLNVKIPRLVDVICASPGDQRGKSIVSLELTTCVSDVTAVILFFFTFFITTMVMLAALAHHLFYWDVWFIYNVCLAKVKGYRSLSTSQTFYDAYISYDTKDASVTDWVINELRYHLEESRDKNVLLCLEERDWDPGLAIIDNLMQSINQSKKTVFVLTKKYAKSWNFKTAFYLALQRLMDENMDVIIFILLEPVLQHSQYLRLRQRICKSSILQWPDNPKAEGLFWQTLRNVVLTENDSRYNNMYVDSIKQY
In words: Agonist activity at TLR8 in GM-CSF induced human MDM cells assessed as increase in TNFalpha release at 80 to 2000 nM measured after 6 hrs. Type of data set: cell-based. The following applies: filed as agonist, dose 80-2000 nM.
In the case of `CCCN(CCC)C(=O)C1=Cc2ccc(-c3ccc(C(=O)N4CCCC4)cc3)cc2N=C(N)C1`, the outcome was Active.

The target in another data set is T2, Toll-like receptor 8 (Homo sapiens). Put plainly: Agonist activity at TLR8 in GM-CSF induced human MDM cells assessed as increase in IL-6 release at 80 to 2000 nM measured after 6 hrs. The settings on record: filed as agonist, dose 80-2000 nM. Type of data set: cell-based.
With `CCCN(CCC)C(=O)C1=Cc2ccc(-c3ccc(C(=O)N4CCCC4)cc3)cc2N=C(N)C1`, the result was Active.

The values are drawn from ChEMBL document CHEMBL5365545, “Synthesis and Optimization of 1-Substituted Imidazo[4,5-c]quinoline TLR7 Agonists” (ACS Med Chem Lett, 2023).
